Shown are actives, neighbours in structure and some others; about 3.5% of the full set was active somewhere.
MrgX1 antagonist: human MrgX1 receptor antagonism, primary screen | B-score at 10 µM | AID 588676 | Q96LB2 | 1.3% of 310,000 active | MRGX1-HEK293 calcium flux, Fluo-4, BAM8-22 antagonism; stronger effect = lower value;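 active = calcium-response B-score plate-corrected more than 3 library SD below zero, starting fluorescence within 5 deviations, no agonist response on first addition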;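 also: peak minus trough fluorescence over baseline after final BAM8-22 challenge near maximal dose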
Target sequence (Q96LB2 whole entry, looked up): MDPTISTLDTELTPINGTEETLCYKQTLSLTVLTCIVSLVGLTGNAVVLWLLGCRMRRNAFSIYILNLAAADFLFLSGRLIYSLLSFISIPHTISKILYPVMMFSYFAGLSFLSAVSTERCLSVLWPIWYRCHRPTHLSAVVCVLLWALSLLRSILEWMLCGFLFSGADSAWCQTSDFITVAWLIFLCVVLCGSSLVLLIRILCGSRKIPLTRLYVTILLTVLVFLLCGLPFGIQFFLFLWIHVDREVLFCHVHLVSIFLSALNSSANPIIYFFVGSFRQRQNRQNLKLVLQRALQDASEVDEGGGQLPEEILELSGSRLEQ
MrgX1 PAM: allosterically activates human MrgX1 receptor signaling; 0.63% of 310,000 active; B-score at 10 µM; Q96LB2; MrgX1-HEK293, Fluo-4 calcium flux, FDSS; stronger effect = higher value;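 active = plate-corrected calcium response at least 3 library SD above typical, normal starting fluorescence, not activating the receptor alone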;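 also: compound read alongside a low EC10 to EC30 dose of BAM8-22 agonist; peak minus trough fluorescence over baseline measured at the second addition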
RGS4 inh: inhibitors of human RGS4 | HEK293 M3R/RGS4 inducible, Fluo-4 calcium flux; stronger effect = higher value; triggered by carbachol at its EC20 | B-score at 10 µM | P49798 | 0.45% of 310,000 active;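 active = B-score, a plate-corrected calcium signal, over three deviations above library mean, with baseline fluorescence within five deviations of library mean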;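 also: RGS4 expression induced by doxycycline in cells with stable M3 receptor; B-score is computed from the integrated fluorescence ratio over baseline after carbachol; higher B-score means a larger calcium signal and so more RGS4 inhibition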
Target sequence (P49798 whole entry, looked up): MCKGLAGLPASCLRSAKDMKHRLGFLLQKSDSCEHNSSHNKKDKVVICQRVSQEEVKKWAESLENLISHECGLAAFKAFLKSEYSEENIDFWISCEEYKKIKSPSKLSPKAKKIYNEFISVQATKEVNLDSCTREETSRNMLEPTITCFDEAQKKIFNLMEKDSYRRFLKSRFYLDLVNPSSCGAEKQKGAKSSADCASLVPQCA
MrgX1 agonist: activates human MrgX1 receptor signaling | Q96LB2 | MrgX1-HEK293 cells, Fluo-4 calcium fluorescence, agonist mode; stronger effect = higher value | B-score at 10 µM | 0.44% of 310,000 active;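 active = calcium response B-score plate-corrected fluorescence ratio at least 3 library SD, with starting fluorescence B-score inside 5 SD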
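System: HEK293 cells stably expressing human MrgX1 receptor; Dosing: test compound in the initial addition of three; Schedule: overnight plating, then 30 min 37 °C plus 30 min room-temperature dye loading; Detection: kinetic calcium dye fluorescence, Fluo-4 NW; Controls: per-plate positive and negative controls for Z′ factor.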
RGS4 act: RGS4 potentiation or activation; HEK293 M3R/inducible RGS4, carbachol calcium flux Fluo4; stronger effect = lower value; B-score at 10 µM; 0.92% of 310,000 active;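 active = B-score of the integrated calcium signal more than 4 SD below the library mean, with starting fluorescence not abnormally high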;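 also: negative B-score means reduced calcium response which marks RGS4 activation or potentiation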
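Detection: kinetic calcium fluorescence imaging with Fluo4-AM dye, 2 µM / Material: HEK293 cells with stable M3R and inducible RGS4 / Schedule: recording 10 s baseline at 1 Hz, 100 s post-agonist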
RGS4 activ val: confirmation of RGS4 activators; shares compounds with RGS4 act; HEK293 M3R/RGS4 inducible, carbachol calcium flux Fluo4; inhibition, % at 10 µM; 89% of 1,100 active; AID 602282;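 active = inhibition above 3 SD of the buffer control wells, cut at about 41% in these data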;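 also: signal is the integrated peak-minus-minimum Fluo4 fluorescence over baseline ratio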
M3R Ca counter: counter-screen for RGS4 activators: effect in non-induced cells | 82% of 1,100 active | shares compounds with RGS4 act | HEK293 M3R non-induced RGS4, Fluo4 calcium flux; after carbachol challenge at its EC90 | inhibition, % at 10 µM;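 active = inhibition exceeding 3 SD of buffer-only control wells, cut at about 26% in these data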;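 also: percent drop in integrated peak-minus-baseline over baseline Fluo4 ratio after carbachol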
* marks the source's active call; other numbers are inactive results; ! = not active in a repeat.

How did CCCNC(=O)c1ccccc1NC(=O)c1ccc2c(c1)NC(=O)C(C)S2 (stereo not given) do in these assays?
MrgX1 antagonist: inactive; MrgX1 PAM: inactive; RGS4 inh: inactive; MrgX1 agonist: inactive; RGS4 act: -7.8*; RGS4 activ val: 72*; M3R Ca counter: 29*

How did COc1cccc(C2SCC(=O)N2c2ccc(Br)cc2)c1OC (stereo not given) do in these assays?
MrgX1 antagonist: inactive; MrgX1 PAM: inactive; RGS4 inh: inactive; MrgX1 agonist: inactive; RGS4 act: -9.8*; RGS4 activ val: 91*; M3R Ca counter: 92*

How did CC1CCC(C(C)C)C(OC(=O)Cn2c(-c3ccc(Br)cc3)[n+](C)c3ccccc32)C1 (stereo not given) do in these assays?
MrgX1 antagonist: -6*!; MrgX1 PAM: inactive; RGS4 inh: inactive; MrgX1 agonist: inactive; RGS4 act: -11*; RGS4 activ val: 94*; M3R Ca counter: 81*

Results for CC(C)(C)CC(=O)Nc1ccc(-c2nnc3n2CCCCC3)cc1 ?
MrgX1 antagonist: inactive; MrgX1 PAM: inactive; RGS4 inh: inactive; MrgX1 agonist: inactive; RGS4 act: inactive

Results for CC(C)C1Oc2ccccc2C(=O)N(CC(=O)c2ccc3c(c2)OCCO3)C1=O (stereo not given) ?
MrgX1 antagonist: inactive; MrgX1 PAM: inactive; RGS4 inh: inactive; MrgX1 agonist: inactive; RGS4 act: -7.8*; RGS4 activ val: 0; M3R Ca counter: 0

What do the screens show for `O=C(c1cccc(-n2cccc2)c1)N1CCN(S(=O)(=O)c2ccccc2)CC1`?
MrgX1 antagonist: inactive; MrgX1 PAM: inactive; RGS4 inh: inactive; MrgX1 agonist: inactive; RGS4 act: inactive

How did CCCCNc1c(-c2ccc(OC)c(Sc3ccc(OC)cc3)c2)nc2ccccn12 do in these assays?
MrgX1 antagonist: inactive; MrgX1 PAM: inactive; RGS4 inh: inactive; MrgX1 agonist: inactive; RGS4 act: -11*; RGS4 activ val: 91*; M3R Ca counter: 71*

What do the screens show for `CCOCCN1CCN(C2c3ccccc3CSc3ccccc32)CC1` (stereo not given)?
MrgX1 antagonist: inactive; MrgX1 PAM: inactive; RGS4 inh: inactive; MrgX1 agonist: inactive; RGS4 act: -13*; RGS4 activ val: 92*; M3R Ca counter: 90*

Results for CC(C)(C)OC(=O)N1CCC(CC2CC(c3cccc(Br)c3)=NO2)(C(=O)O)CC1 (stereo not given) ?
MrgX1 antagonist: inactive; MrgX1 PAM: inactive; RGS4 inh: inactive; MrgX1 agonist: inactive; RGS4 act: inactive

How did CN(C)CCNC(C(=O)Nc1cc(Cl)cc(Cl)c1)c1ccccc1 (stereo not given) do in these assays?
MrgX1 antagonist: inactive; MrgX1 PAM: inactive; RGS4 inh: inactive; MrgX1 agonist: inactive; RGS4 act: -9.7*; RGS4 activ val: 91*; M3R Ca counter: 49*

Results for CCc1nn(CC(=O)N2CCN(c3ccc(F)cc3)CC2)c(=O)c2cc3occc3n12 ?
MrgX1 antagonist: inactive; MrgX1 PAM: inactive; RGS4 inh: inactive; MrgX1 agonist: inactive; RGS4 act: inactive

How did CN(C)c1ccc(/C=N/n2c(-c3ccccc3Br)n[nH]c2=S)cc1 do in these assays?
MrgX1 antagonist: inactive; MrgX1 PAM: inactive; RGS4 inh: inactive; MrgX1 agonist: inactive; RGS4 act: -12*; RGS4 activ val: 94*; M3R Ca counter: 94*

How did CN1C(=O)/C(=C/c2ccc(OCc3ccc(F)cc3)cc2)N(C)C1=S do in these assays?
MrgX1 antagonist: inactive; MrgX1 PAM: inactive; RGS4 inh: inactive; MrgX1 agonist: inactive; RGS4 act: inactive

How did CCN(CC)CC(=O)N1c2ccccc2Sc2ccccc21 do in these assays?
MrgX1 antagonist: inactive; MrgX1 PAM: inactive; RGS4 inh: inactive; MrgX1 agonist: inactive; RGS4 act: -8.5*; RGS4 activ val: 93*; M3R Ca counter: 81*

What do the screens show for `c1ccc2c(c1)CC(N1CCCCC1)c1ccccc1S2` (stereo not given)?
MrgX1 antagonist: inactive; MrgX1 PAM: inactive; RGS4 inh: inactive; MrgX1 agonist: inactive; RGS4 act: inactive

How did Cc1c(CC(=O)N2CCC(C(N)=O)CC2)c(=O)oc2cc3c(cc12)CCC1(CCCCC1)O3 do in these assays?
MrgX1 antagonist: inactive; MrgX1 PAM: inactive; RGS4 inh: inactive; MrgX1 agonist: inactive; RGS4 act: -8.9*; RGS4 activ val: 92*; M3R Ca counter: 78*

Results for Cc1ccccc1CS(=O)(=O)CCC(=O)NCCCN1CCN(c2ccccc2F)CC1 ?
MrgX1 antagonist: inactive; MrgX1 PAM: inactive; RGS4 inh: inactive; MrgX1 agonist: inactive; RGS4 act: inactive

How did COc1cccc(C(=O)Nc2nc(-c3ccncc3)cs2)c1 do in these assays?
MrgX1 antagonist: inactive; MrgX1 PAM: inactive; RGS4 inh: inactive; MrgX1 agonist: inactive; RGS4 act: inactive

What do the screens show for `CCc1ccc(NC(=O)C2CC=CCC2C(=O)O)cc1` (stereo not given)?
MrgX1 antagonist: inactive; MrgX1 PAM: inactive; RGS4 inh: inactive; MrgX1 agonist: inactive; RGS4 act: inactive

How did Cc1nc(N)c(C#N)c(-c2ccc3c(c2)OCO3)c1C do in these assays?
MrgX1 antagonist: inactive; MrgX1 PAM: inactive; RGS4 inh: inactive; MrgX1 agonist: inactive; RGS4 act: inactive

How did Cc1ccccc1Cc1c(C)nc2nc(SCC(=O)NCCCN3CCCC3)nn2c1C do in these assays?
MrgX1 antagonist: inactive; MrgX1 PAM: inactive; RGS4 inh: inactive; MrgX1 agonist: inactive; RGS4 act: -8.7*; RGS4 activ val: 72*; M3R Ca counter: 37*

How did CCOc1ccc(N2C(=O)Nc3ccc(Br)cc3C2(O)C(=O)NCCN(C)C)cc1 (stereo not given) do in these assays?
MrgX1 antagonist: inactive; MrgX1 PAM: inactive; RGS4 inh: inactive; MrgX1 agonist: inactive; RGS4 act: inactive

What do the screens show for `COc1ccc(CCNC(=O)c2cccc3c2C(=O)N(C2CCCCC2)C3)cc1OC`?
MrgX1 antagonist: inactive; MrgX1 PAM: inactive; RGS4 inh: inactive; MrgX1 agonist: inactive; RGS4 act: -8.1*; RGS4 activ val: 64*; M3R Ca counter: 0

Results for CC(C)C(=O)Nc1ccc(-c2csc(-c3ccccc3)n2)cc1 ?
MrgX1 antagonist: inactive; MrgX1 PAM: inactive; RGS4 inh: inactive; MrgX1 agonist: inactive; RGS4 act: inactive

How did CC(C)(C)N(Cc1ccccc1)C(=O)c1cc2ccccc2o1 do in these assays?
MrgX1 antagonist: inactive; MrgX1 PAM: inactive; RGS4 inh: inactive; MrgX1 agonist: inactive; RGS4 act: -7.6*; RGS4 activ val: 91*; M3R Ca counter: 93*

Results for COc1cccc(OC)c1OCCNCC1CSc2ccccc2O1 (stereo not given) ?
MrgX1 antagonist: inactive; MrgX1 PAM: inactive; RGS4 inh: inactive; MrgX1 agonist: inactive; RGS4 act: -8.1*; RGS4 activ val: 0; M3R Ca counter: 0

How did CN1CCN(c2ncccc2S(=O)(=O)N2CCCCC2)CC1 do in these assays?
MrgX1 antagonist: inactive; MrgX1 PAM: inactive; RGS4 inh: inactive; MrgX1 agonist: inactive; RGS4 act: -12*; RGS4 activ val: 90*; M3R Ca counter: 73*

What do the screens show for `CCOc1ccc2[nH]c3c(N4CCc5ccccc5C4)ncnc3c2c1`?
MrgX1 antagonist: inactive; MrgX1 PAM: inactive; RGS4 inh: inactive; MrgX1 agonist: inactive; RGS4 act: -8.5*; RGS4 activ val: 94*; M3R Ca counter: 72*

Compound activity: PubChem, Johns Hopkins Ion Channel Center
